Experimental findings from ChEMBL document CHEMBL1147044, “Design of helical, oligomeric HIV-1 fusion inhibitor peptides with potent activity against enfuvirtide-resistant virus” (Proc Natl Acad Sci U S A, 2007) are described below.

≈ marks a conversion by molar mass, not a printed value.

The nature of data set [1]: Clearance in cynomolgus monkey at 1 to 2 mg/kg, iv. It counts as ADME, organism-based, Macaca fascicularis. Details: dose 1-2 mg/kg, route intravenous. As to conditions: in vivo. In a few lines: (§1)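 Male cynomolgus monkeys received a single i.v. dose of about 1–2 mg/kg in isotonic phosphate-mannitol vehicle, given as cassettes (typically n ≤ 8). Plasma was protein-precipitated with 0.5% formic acid in acetonitrile and peptide measured by reversed-phase HPLC. Parameters were fitted with mono- or biexponential models.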

In data set [2] the test system is Human immunodeficiency virus 1. Description: Antiviral activity against HIV1 098-T1249 isolate infected in human PBMCs by reverse transcriptase assay. It counts as functional, organism-based. In a few lines: (§2)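 CD8-depleted activated PBMC targets infected at high MOI by spinoculation; infected cells incubated with uninfected targets at 2 × 10⁵ cells per well with serially diluted peptide for 9 days. Fresh compound added and samples taken every 2–3 days. Replication read by reverse transcriptase assay; IC50 from reduction in RT signal relative to infected untreated wells.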

The test system of data set [3] is Human immunodeficiency virus 1. Nature of the data set: Binding affinity to HIV1 gp41 heptad repeat 1 region assessed as thermal stability of HR1/HR2 peptide bundle complex at 1 uM in presence of 8M urea.
The test system of data set [4] is Human immunodeficiency virus 1. Nature of the data set: Antiviral activity against HIV1 098-T20 isolate infected in human PBMCs by reverse transcriptase assay. It counts as functional, organism-based. In a few lines:
as §2

A short description of data set [5]: Half life in cynomolgus monkey at 1 to 2 mg/kg, iv. It counts as ADME, organism-based, Macaca fascicularis. Set-up: dose 1-2 mg/kg, route intravenous. As to conditions: in vivo. In a few lines:
as §1

Data set [6] relates to Human immunodeficiency virus 1. Description: Antiviral activity against HIV1 098-T651 isolate infected in human PBMCs by reverse transcriptase assay. It counts as functional, organism-based. In a few lines: as §2
Data set [7] relates to Human immunodeficiency virus 1. Description: Antiviral activity against HIV1 3B infected in human PBMCs by reverse transcriptase assay. The data set is classed as functional, organism-based. As to conditions: Human immunodeficiency virus 1, 3B. In outline: as §2
Data set [8] deals with Human immunodeficiency virus 1. Nature of the data set: Antiviral activity against HIV1 098 isolate infected in human PBMCs by reverse transcriptase assay. It counts as functional, organism-based. In a few lines: as §2

By clearance is commonly meant the rate of elimination divided by the concentration. Usually IC50 stands for the point on the concentration scale where inhibition reaches its midpoint. Usually half-life stands for the time in which the quantity being followed falls by half. The molecule `CC[C@H](C)[C@H](NC(=O)[C@H](CC(C)C)NC(=O)[C@H](CO)NC(=O)[C@H](Cc1cnc[nH]1)NC(=O)[C@H](NC(=O)[C@H](CC(C)C)NC(=O)[C@H](CO)NC(=O)[C@@H](NC(=O)[C@H](Cc1ccc(O)cc1)NC(=O)[C@H](CC(N)=O)NC(=O)[C@H](CC(N)=O)NC(=O)[C@@H](NC(=O)[C@H](CCC(=O)O)NC(=O)[C@H](CCCNC(=N)N)NC(=O)[C@H](CC(=O)O)NC(=O)[C@H](Cc1c[nH]c2ccccc12)NC(=O)[C@H](CCC(=O)O)NC(=O)[C@H](CCSC)NC(=O)[C@H](Cc1c[nH]c2ccccc12)NC(=O)[C@@H](NC(=O)[C@@H](N)CCSC)[C@@H](C)O)[C@@H](C)CC)[C@@H](C)O)[C@@H](C)CC)C(=O)N[C@@H](CCC(=O)O)C(=O)N[C@@H](CCC(=O)O)C(=O)N[C@@H](CO)C(=O)N[C@@H](CCC(N)=O)C(=O)N[C@@H](CC(N)=O)C(=O)N[C@@H](CCC(N)=O)C(=O)N[C@@H](CCC(N)=O)C(=O)N[C@@H](CCC(=O)O)C(=O)N[C@@H](CCCCN)C(=O)N[C@@H](CC(N)=O)C(=O)N[C@@H](CCC(=O)O)C(=O)N[C@@H](CCC(N)=O)C(=O)N[C@@H](CCC(=O)O)C(=O)N[C@@H](CC(C)C)C(=O)N[C@@H](CC(C)C)C(=O)O` gave a clearance in data set [1] of 7.2 mL/min/kg. The IC50 in data set [2] turned out to be 0.151 µg/mL (≈ 33.7 nM); in data set [4], 0.06 µg/mL (≈ 13.4 nM); in data set [6] it was 7.6 µg/mL (≈ 1700 nM); in data set [7] it was 0.008 µg/mL (≈ 1.79 nM); in data set [8], 0.033 µg/mL (≈ 7.36 nM). Also, in data set [3], the Tm stood at 68 °C. For the same molecule, in data set [5], the half-life was 0.3 h.
`CC[C@H](C)[C@H](NC(=O)[C@H](CC(C)C)NC(=O)[C@H](CO)NC(=O)[C@H](Cc1cnc[nH]1)NC(=O)[C@@H](NC(=O)[C@H](CC(C)C)NC(=O)[C@H](CO)NC(=O)[C@@H](NC(=O)[C@H](Cc1ccc(O)cc1)NC(=O)[C@H](CC(N)=O)NC(=O)[C@H](CC(N)=O)NC(=O)[C@@H](NC(=O)[C@H](CCC(=O)O)NC(=O)[C@H](CCCNC(=N)N)NC(=O)[C@H](CC(=O)O)NC(=O)[C@H](Cc1c[nH]c2ccccc12)NC(=O)[C@H](CCC(=O)O)NC(=O)[C@H](CCSC)NC(=O)[C@H](Cc1c[nH]c2ccccc12)NC(=O)[C@@H](NC(=O)[C@@H](N)CCSC)[C@@H](C)O)[C@@H](C)CC)[C@@H](C)O)[C@@H](C)CC)C(=O)N[C@@H](CCC(=O)O)C(=O)N[C@@H](CCC(=O)O)C(=O)N[C@@H](CO)C(=O)N[C@@H](CCC(N)=O)C(=O)N[C@@H](CC(N)=O)C(=O)N[C@@H](CCC(N)=O)C(=O)N[C@@H](CCC(N)=O)C(=O)N[C@@H](CCC(=O)O)C(=O)N[C@@H](CCCCN)C(=O)N[C@@H](CC(N)=O)C(=O)N[C@@H](CCC(=O)O)C(=O)N[C@@H](CCC(N)=O)C(=O)N[C@@H](CCC(=O)O)C(=O)N[C@@H](CC(C)C)C(=O)N[C@@H](CC(C)C)C(=O)N[C@@H](CCC(=O)O)C(=O)N[C@@H](CC(C)C)C(=O)O`: the clearance in data set [1] was 6.2 mL/min/kg. The concentration for half-maximal inhibition (IC50) in data set [2] was determined as 0.137 µg/mL (≈ 29 nM); in data set [4] it was 0.039 µg/mL (≈ 8.26 nM); in data set [6], 4.97 µg/mL (≈ 1050 nM); in data set [7] it was 0.008 µg/mL (≈ 1.69 nM); in data set [8], 0.032 µg/mL (≈ 6.78 nM). In data set [3], the Tm came to 74 °C. In addition, the half-life in data set [5] is 1.2 h.
On to `CC[C@H](C)[C@H](NC(=O)[C@H](C)NC(=O)[C@H](CCCNC(=N)N)NC(=O)[C@H](CC(=O)O)NC(=O)[C@H](Cc1c[nH]c2ccccc12)NC(=O)[C@H](C)NC(=O)[C@H](CCC(=O)O)NC(=O)[C@H](Cc1c[nH]c2ccccc12)NC(=O)[C@@H](NC(=O)[C@@H](N)[C@@H](C)O)[C@@H](C)O)C(=O)N[C@@H](C)C(=O)N[C@@H](CCC(=O)O)C(=O)N[C@@H](Cc1ccc(O)cc1)C(=O)N[C@@H](C)C(=O)N[C@@H](C)C(=O)N[C@@H](CCCNC(=N)N)C(=O)N[C@H](C(=O)N[C@@H](CCC(=O)O)C(=O)N[C@@H](C)C(=O)N[C@@H](CC(C)C)C(=O)N[C@H](C(=O)N[C@@H](CCCNC(=N)N)C(=O)N[C@@H](C)C(=O)N[C@@H](C)C(=O)N[C@@H](CCC(N)=O)C(=O)N[C@@H](CCC(=O)O)C(=O)N[C@@H](CCC(N)=O)C(=O)N[C@@H](CCC(N)=O)C(=O)N[C@@H](CCC(=O)O)C(=O)N[C@@H](CCCCN)C(=O)N[C@@H](CC(N)=O)C(=O)N[C@@H](CCC(=O)O)C(=O)N[C@@H](C)C(=O)N[C@@H](C)C(=O)N[C@@H](CC(C)C)C(=O)N[C@@H](CCCNC(=N)N)C(=O)N[C@@H](CCC(=O)O)C(=O)N[C@@H](CC(C)C)C(=O)O)[C@@H](C)CC)[C@@H](C)CC`, for which the clearance in data set [1] is 0.717 mL/min/kg. Further, the IC50 in data set [2] was found to be 0.015 µg/mL (≈ 3.4 nM); in data set [4] it was 0.025 µg/mL (≈ 5.66 nM); in data set [6], 0.021 µg/mL (≈ 4.76 nM); in data set [7], 0.007 µg/mL (≈ 1.59 nM); in data set [8] it was 0.018 µg/mL (≈ 4.08 nM). Besides, the Tm in data set [3] was determined as 86 °C. In data set [5], this molecule had a half-life of 16.3 h.
As to `CC[C@H](C)[C@H](NC(=O)[C@H](C)NC(=O)[C@H](CCCNC(=N)N)NC(=O)[C@H](CC(=O)O)NC(=O)[C@H](Cc1c[nH]c2ccccc12)NC(=O)[C@H](C)NC(=O)[C@H](CCC(=O)O)NC(=O)[C@H](Cc1c[nH]c2ccccc12)NC(=O)[C@@H](NC(=O)[C@@H](N)[C@@H](C)O)[C@@H](C)O)C(=O)N[C@@H](C)C(=O)N[C@@H](CCC(=O)O)C(=O)N[C@@H](Cc1ccc(O)cc1)C(=O)N[C@@H](C)C(=O)N[C@@H](C)C(=O)N[C@@H](CCCNC(=N)N)C(=O)N[C@H](C(=O)N[C@@H](CCC(=O)O)C(=O)N[C@@H](C)C(=O)N[C@@H](CC(C)C)C(=O)N[C@H](C(=O)N[C@@H](CCCNC(=N)N)C(=O)N[C@@H](C)C(=O)N[C@@H](CC(C)C)C(=O)N[C@@H](CCC(N)=O)C(=O)N[C@@H](CCC(=O)O)C(=O)N[C@@H](CC(C)C)C(=O)N[C@@H](CCC(N)=O)C(=O)N[C@@H](CCC(=O)O)C(=O)N[C@@H](CCCCN)C(=O)N[C@@H](CC(N)=O)C(=O)N[C@@H](CCC(N)=O)C(=O)N[C@@H](C)C(=O)N[C@H](C(=O)N[C@@H](CC(C)C)C(=O)N[C@@H](CCCNC(=N)N)C(=O)N[C@@H](CCC(=O)O)C(=O)N[C@@H](CC(C)C)C(=O)O)[C@@H](C)CC)[C@@H](C)CC)[C@@H](C)CC`, the Tm in data set [3] stood at 84 °C.
Regarding “H-MTWEAWDRAIAEYAARIEALIRAAQEQQEKNEAALREL-OH”, the clearance in data set [1] was 0.533 mL/min/kg. In addition, the half-maximal inhibitory concentration (IC50) was 0.014 µg/mL in data set [2]; 0.033 µg/mL in data set [4]; 0.021 µg/mL in data set [6]; 0.007 µg/mL in data set [7]; 0.026 µg/mL in data set [8]. The half-life in data set [5] is 5.1 h.
“H-MTWMAWDRAIANYAALIHALIEAAQNQQEKNEAALLEL-OH”: the IC50 in data set [2] came to 0.12 µg/mL; in data set [4] it was 0.079 µg/mL; in data set [6], 0.25 µg/mL; in data set [7], 0.061 µg/mL; in data set [8] it was 0.079 µg/mL.
Consider “H-TTWEAWDRAIAEYAARIEALIRAAQEQQEKNEAILREL-OH”, for which the clearance in data set [1] is 1.1 mL/min/kg. The IC50 was determined as 0.024 µg/mL in data set [2]; 0.034 µg/mL in data set [4]; 0.039 µg/mL in data set [6]; 0.007 µg/mL in data set [7]; 0.021 µg/mL in data set [8]. Also, in data set [5], the half-life was 3.4 h.
The molecule “H-TTWEAWDRAIAEYAARIEALIRALQELQEKLEAILREL-OH” gave a clearance in data set [1] of 0.05 mL/min/kg. For the same molecule, the IC50 in data set [2] is greater than 20 µg/mL; in data set [4], greater than 20 µg/mL; in data set [6], greater than 20 µg/mL; in data set [7], 3.16 µg/mL; in data set [8], greater than 20 µg/mL. The half-life in data set [5] was 35.4 h.
In data set [1], “H-TTWEAWDRAIAEYAARIEALIRALQELQEKNEAILREL-OH” showed a clearance of 0.15 mL/min/kg. Also, the 50% inhibitory concentration (IC50) in data set [2] is 0.192 µg/mL; in data set [4], 0.154 µg/mL; in data set [6], greater than 20 µg/mL; in data set [7] it was 0.065 µg/mL; in data set [8] it was 0.118 µg/mL. In addition, in data set [5], the half-life was 9.6 h.
For the molecule “H-TTWEAWDRAIAEYAARIEALIRALQEQQEKNEAALREL-OH”, the clearance in data set [1] was 0.167 mL/min/kg. The IC50 in data set [2] amounted to 0.035 µg/mL; in data set [4], 0.028 µg/mL; in data set [6], 0.05 µg/mL; in data set [7], 0.011 µg/mL; in data set [8], 0.035 µg/mL. This molecule showed a half-life in data set [5] of 15.2 h.
Take “H-TTWEEWDREINEYTSRIESLIRESQEQQEKNEQELREL-OH”: the half-inhibitory concentration (IC50) in data set [2] is 0.037 µg/mL; in data set [4], 0.056 µg/mL; in data set [6] it was 0.167 µg/mL; in data set [7], 0.012 µg/mL; in data set [8], 0.021 µg/mL. Moreover, the Tm in data set [3] is 80 °C.
